From PubChem BioAssay
A selection: hits, their analogues and other compounds. The true share with any hit is near 1.7%.
PP5 inh = inhibitors of human protein phosphatase 5 (PP5) | AID 1987 | P53041 | hit rate 0.18% among 320,000 | purified PP5c, OMFP substrate fluorescence | inhibition, % at 6.7 µM;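 active = inhibition above the campaign's mean inhibition across all tested compounds plus 3 SD, cut at about 9.5% in these data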;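 also: 0% = DMSO only and 100% = 100 µM cantharidin control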
PP1 counter = blocks human PP1-alpha phosphatase, a PP5 counter-screen; P62136; purified PP1alpha, OMFP fluorescence; inhibition, % at 6.7 µM; hit rate 0.9% among 320,000; AID 2235;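 active = inhibition above the mean inhibition of all tested compounds plus 3 SD, computed separately for each screening campaign, cut at about 15% in these data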
Target sequence (P62136 whole entry, looked up): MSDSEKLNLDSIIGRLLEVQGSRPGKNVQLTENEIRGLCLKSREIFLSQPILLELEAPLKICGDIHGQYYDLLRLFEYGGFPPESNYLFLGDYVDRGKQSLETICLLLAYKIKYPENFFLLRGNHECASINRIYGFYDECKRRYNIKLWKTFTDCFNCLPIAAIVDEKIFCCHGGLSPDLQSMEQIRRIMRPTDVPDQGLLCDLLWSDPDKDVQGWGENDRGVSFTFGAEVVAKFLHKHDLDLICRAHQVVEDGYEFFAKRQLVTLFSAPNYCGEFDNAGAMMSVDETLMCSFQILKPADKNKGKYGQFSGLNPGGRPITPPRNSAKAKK
HCV core dimer = blocks dimerization of HCV core protein. TR-FRET GST/Flag-core106 dimerization, 1536-well. inhibition, % at 5 µM. hit rate 0.33% among 300,000. AID 1899;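 active = inhibition above the mean of all tested compounds plus 3 SD, set per screening campaign, cut at about 45% in these data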
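Material: Tagged HCV core106 pair (GST and Flag) | Amount: GST-core106 13.5 nM, Flag-core106 17 nM | Medium: KF-containing HEPES buffer, pH 7.45, DTT, CHAPS, BSA | Reagent: Eu donor and XL665 acceptor anti-tag antibodies | Schedule: 4 h at 22.5 °C | Technique: Time-resolved FRET, ex 340 nm, em 617 and 671 nm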
EBNA-1 inhibitor = blocks EBNA-1 binding to DNA; EBNA-1 DNA binding, fluorescence polarization; hit rate 0.34% among 300,000; inhibition, % at 14.8 µM; AID 1950; in the data active = inhibition above about 28%
ZTA counter = ZTA (EBV) inhibition in EBNA-1 counter-screen; P03206; ZTA-DNA binding, fluorescence polarization; inhibition, % at 11 µM; hit rate 0.15% among 320,000; AID 2234; in the data active = inhibition above about 33%
Target sequence (P03206 whole entry, looked up): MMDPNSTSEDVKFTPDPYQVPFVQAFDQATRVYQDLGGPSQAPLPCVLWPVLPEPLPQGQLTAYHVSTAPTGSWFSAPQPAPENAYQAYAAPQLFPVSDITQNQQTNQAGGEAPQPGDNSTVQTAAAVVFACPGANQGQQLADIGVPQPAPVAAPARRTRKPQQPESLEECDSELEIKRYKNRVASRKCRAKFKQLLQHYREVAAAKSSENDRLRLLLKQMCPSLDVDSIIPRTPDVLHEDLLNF
EBNA-1 inh conf = EBNA-1 (EBV) inhibition, confirmation | shares compounds with EBNA-1 inhibitor | Recombinant EBNA-1 DBD, Cy5-DNA fluorescence polarization | inhibition, % at 14.8 µM | hit rate 35% among 830 | AID 2292;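 active = mean inhibition across replicates above a set limit taken from the earlier primary screen, cut at about 28% in these data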;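 also: plate controls were EBNA-1 protein with DMSO for no effect and wells lacking EBNA-1 for full effect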
ZTA counter trip = counter-screen for EBNA-1 inhibitors: Epstein-Barr virus ZTA inhibitors, triplicate. shares compounds with EBNA-1 inhibitor. Zta-ZRE DNA binding, Cy5 fluorescence polarization. inhibition, % at 11.1 µM. 830 tested, under 10 active. AID 2328;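 active = mean inhibition over triplicates above a set limit taken from the primary EBNA-1 screen, cut at about 37% in these data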;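 also: purified full length Zta protein with Cy5 labeled ZRE DNA probe; 0% = Zta with DMSO and 100% = wells lacking Zta protein; inhibitors lower polarization by freeing the labeled DNA probe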
* marks the source's active call; other numbers are inactive results; · = not tested or not shown.

SMILES	PP5 inh	PP1 counter	HCV core dimer	EBNA-1 inhibitor	ZTA counter	EBNA-1 inh conf	ZTA counter trip
Cc1ccc(C(=O)NCC(=O)OCc2nnc(-c3ccc([N+](=O)[O-])cc3)o2)s1	3	1	·	·	-2	·	·
O=C(O)c1cccc(S(=O)(=O)Nc2cc(Cl)ccc2Cl)c1	0	0	-6	8	-1	·	·
O=C(CSc1nnc(-c2ccc(O)cc2)o1)Nc1ccc2c(c1)OCCO2	0	-3	2	34*	-7	12	9
CCC(=O)OCCCCCCOc1ccc(C(=O)O)cc1	3	-1	-3	8	3	·	·
CC1=C(C(=O)OCC2CCCO2)C(c2ccncc2)C2=C(CC(C)(C)CC2=O)N1 (stereo not given)	-4	2	5	-3	-12	·	·
CCOC(=O)C1CCCN(C(=S)Nc2cccc(Cl)c2C)C1 (stereo not given)	0	-3	1	-3	-16	·	·
COc1ccc(-n2c(SCC(=O)Nc3ccccc3)nnc2-c2ccc(NS(=O)(=O)c3ccc(C)cc3)cc2)cc1	3	5	52*	71*	-3	28*	1
CCN(C(=O)c1cc2c(=O)[nH]c3ccc(C)cc3c2s1)c1cccc(C)c1	0	-1	15	6	-7	·	·
CC(=O)N1c2ccc(S(=O)(=O)NCC3CCC(C(=O)NC4CCCCC4)CC3)cc2CC1C (stereo not given)	1	-5	4	41*	3	-5	-6
COc1ccccc1N(C)S(=O)(=O)c1ccc(C(=O)NC2=NCCS2)cc1	0	-3	0	45*	0	2	7
CC(OC(=O)C1CCCCC1)C(=O)Nc1cccc([N+](=O)[O-])c1 (stereo not given)	1	-3	·	·	10	·	·
CN1CCN(c2ccc(-c3cccc(NC(=O)COc4ccc(Cl)cc4Cl)c3)nn2)CC1	0	11	-1	28*	18	51*	-4
CCN(CC(=O)NCc1ccc(Cl)cc1)C(=O)CCOc1ccc(C)cc1	1	-1	0	-4	6	·	·
CCC(C)NC(=O)CCc1nnc2ccc(N3CCC(C)CC3)nn12 (stereo not given)	1	-3	-1	-3	-10	·	·
Cc1ccc(NC(=O)CSc2nnc(-c3ccc(S(=O)(=O)N4CCCC4)cc3)o2)cc1C	1	-6	-2	108*	-11	56*	194*
COc1ccc(S(=O)(=O)N2CCCCC2)cc1NC(=O)c1cccs1	2	0	0	35*	-8	32*	-1
CCOC(=O)Nc1ccc2c(COC(=O)CN(C)S(=O)(=O)c3ccc(C)cc3)cc(=O)oc2c1	-1	-3	20	56*	0	20	20
CCn1c(SCC(=O)c2c[nH]c3ccccc23)nnc1-c1cccs1	2	-1	-4	30*	-3	23	12
CCOc1cc(/C=C2/NC(=O)N(CC(=O)Nc3cccc(C)c3)C2=O)ccc1OC	1	-1	11	-2	4	·	·
COCCn1c(SCC(=O)c2c[nH]c3ccccc23)nnc1-c1ccncc1	-2	4	-3	15	14	·	·
CC(C)Cn1c(N)c(C(=O)CSc2ccccc2)c(=O)n(C)c1=O	2	1	-6	-10	-6	·	·
COC(=O)c1ccc(Cn2cnc3c(cnn3-c3ccc(Cl)cc3)c2=O)o1	2	-9	-11	46*	-7	7	-8
C=CCn1c(SCC(=O)Nc2ccccc2OC)nc2c([nH]c3ccccc32)c1=O	-1	-4	9	40*	-6	5	4
Cc1ccc(S(=O)(=O)N(CC(=O)N/N=C/c2cccc(C)c2)c2cccc3cccnc23)cc1	2	-4	21	-1	-12	·	·
CCn1c(SCC(=O)Nc2cccc(C)c2)nc2nc3c(cc2c1=O)COC(C)(C)C3	2	6	-1	0	3	·	·
SMILES	PP5 inh	PP1 counter	HCV core dimer	EBNA-1 inhibitor	ZTA counter	EBNA-1 inh conf	ZTA counter trip
Cc1cccc(C)c1NC(=O)C(NC(=O)CN1C(=O)c2ccccc2C1=O)c1ccccc1 (stereo not given)	1	-3	5	29*	-4	7	6
COc1ccc(/C=C/C(=O)Oc2cccc(/C=N/NC(=O)COc3c(C)cccc3C)c2)cc1	1	9	20	39*	4	74*	7
O=C(N/N=C/c1ccccc1)c1ccc(CN2C(=O)c3cccc4cccc2c34)cc1	1	7	13	10	-11	·	·
CN1C(=O)N(C)C2(c3ccccc3)Nn3c(s/c(=C/c4ccco4)c3=O)=NC12c1ccccc1 (stereo not given)	0	0	7	45*	-3	77*	10
Cc1ccccc1-c1nsc(SCC(=O)Nc2ccc3c(c2)OCO3)n1	2	2	0	31*	10	18	14
Nc1nc2ccc(NC(=O)c3ccco3)cc2s1	1	2	-10	-11	-11	·	·
CCOc1ccc(NC(=O)CC(=O)Nc2ccc(OCC)cc2)cc1	1	-4	2	42*	0	4	-4
O=C1OC/C(=C(/O)c2ccc(Cl)cc2)C1=O	1	2	-6	0	-2	·	·
COc1cccc(NC(=O)c2cccc(Cl)c2)c1	0	2	5	10	2	·	·
COc1ccc(NC(=O)COc2ccc3c(C)cc(=O)oc3c2)cc1S(=O)(=O)N1CCCCC1	0	-4	10	101*	17	67*	10
CC1=CC2=NC(=O)/C(=C\c3ccc(-c4cccc(Cl)c4)o3)C(=N)N2O1	-2	5	11	29*	10	2	7
Cc1ccc(S(=O)(=O)N(C)C)cc1NC(=O)COC(=O)CCCOc1ccccc1	-1	-2	0	72*	-8	-9	-1
COc1ccc(-n2ncc3c(=O)n(CC(=O)N4c5ccccc5CC4C)cnc32)cc1 (stereo not given)	1	2	7	31*	1	1	4
CCCCCn1c(=O)[nH]c2cc(C(=O)NCc3ccc4c(c3)OCO4)ccc2c1=O	1	7	19	31*	-5	18	15
CCC(=O)Nc1ccc(Cl)c(NC(=S)NC(=O)COc2ccc(Cl)cc2)c1	-6	-4	1	58*	1	8	17
O=C(Nc1ccc(-n2nncc2-c2ccco2)cc1)c1cccc(F)c1	0	1	6	3	6	·	·
Cc1ccc(C(C(=O)NC2CCCCC2)N(Cc2ccccc2)C(=O)Cc2c[nH]c3ccccc23)o1 (stereo not given)	4	8	17	-13	7	·	·
CCOCCc1nnc(NC(=O)C2CC(=O)N(CCc3ccc(F)cc3)C2)s1 (stereo not given)	4	-3	8	2	-7	·	·
COC(=O)CSc1nnc(-c2ccc(S(=O)(=O)N3CCC(C)CC3)cc2)o1	3	-3	2	1	6	·	·
COCC(C)N1C(=O)Cc2c1nc(N)c1c(N)nc(N3CCN(c4ccccc4F)CC3)c(C#N)c21 (stereo not given)	8	11	33	-5	5	·	·
